The values below come from ChEMBL document CHEMBL4152290, “1H-Benzo[d]imidazoles and 3,4-dihydroquinazolin-4-ones: Design, synthesis and antitubercular activity” (Eur J Med Chem, 2018).

Common to all, as to format: functional
For assay [1], the system named is Mycobacterium tuberculosis. The assay is described as follows: Antitubercular activity against multidrug-resistant Mycobacterium tuberculosis isolate CDCT16 harboring rpoB/katG/inhA mutant gene after 7 days by resazurin dye based assay. The method, boiled down: (§1)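 Resazurin microtiter MIC in 7H9 with 10% ADC. Two-fold dilutions from 1 mg/mL DMSO stocks span 25.0–0.05, 10.0–0.02 or 0.02–0.0004 µg/mL, with 2.5% DMSO final. Inoculum is bead-declumped culture grown in 7H9/10% OADC/0.05% Tween 80, diluted to OD600 0.006. Plates run 7 days at 37 °C, then 0.01% resazurin for 48 h. MIC is the lowest concentration preventing the blue-to-pink change. Three independent tests.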

Assay [2] deals with Mycobacterium tuberculosis. The assay is described as follows: Antitubercular activity against isoniazid/ethambutol-resistant Mycobacterium tuberculosis isolate CDCT27 harboring katG mutant gene after 7 days by resazurin dye based assay. The essentials:
as §1

For assay [3], the system named is Mycobacterium tuberculosis. The assay is described as follows: Antitubercular activity against Mycobacterium tuberculosis isolate CDCT28 harboring rpoB mutant gene after 7 days by resazurin dye based assay. The essentials:
as §1
For orientation: Resazurin is reduced to fluorescent resorufin, in cell work by metabolically active cells.

The subject of assay [4] is Mycobacterium tuberculosis. The assay is described as follows: Antitubercular activity against multidrug-resistant Mycobacterium tuberculosis isolate CDCT10 harboring rpoB/katG mutant gene after 7 days by resazurin dye based assay. The essentials:
as §1

SMILES strings stand for the structures. Values after ≈ are worked out from the molar mass of the structure shown.

Usually MIC stands for the least concentration at which growth counts as inhibited. A higher MIC goes with a less susceptible organism. On to `O=C(CSc1nc2ccccc2c(=O)[nH]1)NC1CCCCC1`, for which the MIC is 0.97 µM (≈ 0.308 µg/mL) in assay [1], 0.25 µM (≈ 0.0794 µg/mL) in assay [2], 0.5 µM (≈ 0.159 µg/mL) in assay [3] and 0.5 µM (≈ 0.159 µg/mL) in assay [4].

Regarding `C[C@H]1CC[C@H](NC(=O)CSc2nc3ccccc3c(=O)[nH]2)CC1`, the MIC in assay [1] came to 0.24 µM (≈ 0.0795 µg/mL); in assay [2], 0.12 µM (≈ 0.0398 µg/mL); in assay [3], 0.12 µM (≈ 0.0398 µg/mL); in assay [4], 0.12 µM (≈ 0.0398 µg/mL).

Consider `CC1CCCCC1NC(=O)CSc1nc2ccccc2c(=O)[nH]1` (configuration not stated), for which the MIC in assay [1] was 3.9 µM (≈ 1.29 µg/mL); in assay [2] it was 0.96 µM (≈ 0.318 µg/mL); in assay [3], 1.9 µM (≈ 0.63 µg/mL); in assay [4], 0.95 µM (≈ 0.315 µg/mL).

Consider `NNC(=O)c1ccncc1` [ISONIAZID], for which the MIC in assay [1] was greater than 729.2 µM; in assay [2] it was 182.3 µM (≈ 25 µg/mL); in assay [3], 2.84 µM (≈ 0.389 µg/mL); in assay [4], 45.6 µM (≈ 6.25 µg/mL).

For the molecule `CC1CCCC(NC(=O)CSc2nc3ccccc3c(=O)[nH]2)C1` (configuration not stated), the minimal inhibitory concentration (MIC) was determined as 0.9 µM (≈ 0.298 µg/mL) in assay [1], 0.24 µM (≈ 0.0795 µg/mL) in assay [2], 0.93 µM (≈ 0.308 µg/mL) in assay [3] and 0.94 µM (≈ 0.312 µg/mL) in assay [4].

With `CC1CCC(NC(=O)CSc2nc3ccccc3c(=O)[nH]2)CC1` (configuration not stated), the MIC in assay [1] is 0.48 µM (≈ 0.159 µg/mL); in assay [2], 0.12 µM (≈ 0.0398 µg/mL); in assay [3], 0.24 µM (≈ 0.0795 µg/mL); in assay [4], 0.24 µM (≈ 0.0795 µg/mL).

With `O=C(CSc1nc2ccccc2c(=O)[nH]1)NCC1CCCCC1`, the MIC in assay [1] came out at 0.93 µM (≈ 0.308 µg/mL); in assay [2] it was 0.48 µM (≈ 0.159 µg/mL); in assay [3], 0.93 µM (≈ 0.308 µg/mL); in assay [4], 0.93 µM (≈ 0.308 µg/mL).

In the case of `O=C(CSc1nc2ccccc2c(=O)[nH]1)NC1CCCCCC1`, the minimum inhibitory concentration (MIC) in assay [1] is 0.93 µM (≈ 0.308 µg/mL); in assay [2], 0.24 µM (≈ 0.0795 µg/mL); in assay [3], 0.48 µM (≈ 0.159 µg/mL); in assay [4] it was 0.48 µM (≈ 0.159 µg/mL).
